Test [1] concerns the target T1, Cereblon/Ikaros (Homo sapiens) (UniProt Q96SW2+Q13422). Put plainly: Protac activity at CRBN/IKZF1 in human MM1S cells assessed as IKZF1 degradation at 100 nM measured after 6 hrs by Western blot analysis. Type of test: cell-based.
Test [2] deals with T2, Protein cereblon/Protein deacetylase HDAC6 (Homo sapiens, UniProt Q9UBN7+Q96SW2). Description: Protac activity at CRBN/HDAC6 in human MM1S cells assessed as HDAC6 degradation measured after 6 hrs by ELISA. Type of test: cell-based. A digest of the protocol: (§1)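 In-cell ELISA: MM1S cells (5 × 10^4 per well) seeded overnight, treated 6 h (dosed as 5× medium; 0.1 nM–1 μM or 10/100 nM). Fixed in 8% formaldehyde/TBS, permeabilized with 0.1% Triton X, peroxidase quenched with 1% H2O2, blocked in 5% BSA. Anti-HDAC6 rabbit mAb (1:1000, 2 h) then HRP secondary; TMB read as OD450 − OD570. Background wells lacked primary antibody. Signal normalized to Janus Green and to DMSO wells, n = 3. DC50/Dmax from three-parameter fit.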
Target sequence in this assay (Q9UBN7 whole entry): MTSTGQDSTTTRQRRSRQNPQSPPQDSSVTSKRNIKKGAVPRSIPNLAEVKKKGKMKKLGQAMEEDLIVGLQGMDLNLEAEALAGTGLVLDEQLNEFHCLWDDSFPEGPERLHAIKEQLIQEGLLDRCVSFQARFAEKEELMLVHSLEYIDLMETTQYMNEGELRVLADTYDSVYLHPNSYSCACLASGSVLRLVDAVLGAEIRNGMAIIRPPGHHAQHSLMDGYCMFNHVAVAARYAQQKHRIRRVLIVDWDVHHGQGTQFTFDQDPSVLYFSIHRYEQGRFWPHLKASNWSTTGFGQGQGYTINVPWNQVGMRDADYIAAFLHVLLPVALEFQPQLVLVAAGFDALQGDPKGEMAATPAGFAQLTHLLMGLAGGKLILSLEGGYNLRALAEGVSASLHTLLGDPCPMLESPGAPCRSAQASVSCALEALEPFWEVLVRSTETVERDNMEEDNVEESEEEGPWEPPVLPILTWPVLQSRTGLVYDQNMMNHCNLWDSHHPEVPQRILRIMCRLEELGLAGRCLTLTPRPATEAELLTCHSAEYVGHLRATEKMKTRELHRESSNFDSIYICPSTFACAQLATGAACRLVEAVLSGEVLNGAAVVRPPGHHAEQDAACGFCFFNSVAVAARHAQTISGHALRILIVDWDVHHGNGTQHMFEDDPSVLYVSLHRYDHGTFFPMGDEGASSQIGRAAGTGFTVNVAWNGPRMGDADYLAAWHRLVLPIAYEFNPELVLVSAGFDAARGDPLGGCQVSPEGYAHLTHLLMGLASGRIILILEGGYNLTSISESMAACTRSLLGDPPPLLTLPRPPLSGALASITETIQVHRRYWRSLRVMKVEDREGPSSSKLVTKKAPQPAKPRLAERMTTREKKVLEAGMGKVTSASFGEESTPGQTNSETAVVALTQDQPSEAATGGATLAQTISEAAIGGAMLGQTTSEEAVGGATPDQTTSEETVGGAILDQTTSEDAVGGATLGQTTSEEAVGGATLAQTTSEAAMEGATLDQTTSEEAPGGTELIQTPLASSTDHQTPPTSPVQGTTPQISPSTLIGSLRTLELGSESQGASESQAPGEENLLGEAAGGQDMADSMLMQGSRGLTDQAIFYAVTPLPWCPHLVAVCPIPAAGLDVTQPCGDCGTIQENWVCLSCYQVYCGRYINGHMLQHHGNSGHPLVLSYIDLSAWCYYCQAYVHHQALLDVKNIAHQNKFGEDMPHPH
Target sequence in this assay (Q96SW2 whole entry): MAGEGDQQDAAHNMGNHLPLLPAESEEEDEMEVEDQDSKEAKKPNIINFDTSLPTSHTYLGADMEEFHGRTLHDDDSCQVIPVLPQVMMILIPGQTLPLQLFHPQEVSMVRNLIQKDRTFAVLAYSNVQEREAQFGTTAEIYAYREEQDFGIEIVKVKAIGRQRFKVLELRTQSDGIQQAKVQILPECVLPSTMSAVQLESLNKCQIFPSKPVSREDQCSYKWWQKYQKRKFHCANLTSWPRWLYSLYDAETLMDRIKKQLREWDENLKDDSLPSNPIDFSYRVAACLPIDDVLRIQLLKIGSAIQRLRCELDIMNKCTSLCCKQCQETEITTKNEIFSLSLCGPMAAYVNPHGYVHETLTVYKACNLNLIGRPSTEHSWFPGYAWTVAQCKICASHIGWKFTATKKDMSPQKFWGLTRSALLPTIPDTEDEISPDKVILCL

Test [3] has as its target T2, Protein cereblon/Protein deacetylase HDAC6. Put plainly: Protac activity at CRBN/HDAC6 in human MM1S cells assessed as HDAC6 degradation measured after 6 hrs by ELISA relative to control. Type of test: cell-based. A digest of the protocol: as §1
Target sequence in this assay (Q96SW2 whole entry, looked up): as the sequence (Q96SW2 whole entry) above
Target sequence in this assay (Q9UBN7 whole entry, looked up): as the sequence (Q9UBN7 whole entry) above
For test [4] the target is unchanged. Put plainly: Protac activity at CRBN/HDAC6 in human MM1S cells assessed as HDAC6 degradation at 3 to 30 nM measured after 6 hrs by Western blot analysis. In kind it is cell-based.
Target sequence in this assay (Q96SW2 whole entry, looked up): as the sequence (Q96SW2 whole entry) above
Target sequence in this assay (Q9UBN7 whole entry, looked up): as the sequence (Q9UBN7 whole entry) above
The target of test [5] is Protein cereblon/Zinc finger protein Aiolos (Homo sapiens) (UniProt Q96SW2+Q9UKT9). Description: Protac activity at CRBN/IKZF3 in human MM1S cells assessed as IKZF3 degradation measured after 6 hrs by Western blot analysis. In kind it is cell-based.
Sequence of Protein cereblon/Zinc finger protein Aiolos (Homo sapiens) (Q96SW2 whole entry, looked up): as the sequence (Q96SW2 whole entry) above
Sequence of Protein cereblon/Zinc finger protein Aiolos (Homo sapiens) (Q9UKT9 whole entry, looked up): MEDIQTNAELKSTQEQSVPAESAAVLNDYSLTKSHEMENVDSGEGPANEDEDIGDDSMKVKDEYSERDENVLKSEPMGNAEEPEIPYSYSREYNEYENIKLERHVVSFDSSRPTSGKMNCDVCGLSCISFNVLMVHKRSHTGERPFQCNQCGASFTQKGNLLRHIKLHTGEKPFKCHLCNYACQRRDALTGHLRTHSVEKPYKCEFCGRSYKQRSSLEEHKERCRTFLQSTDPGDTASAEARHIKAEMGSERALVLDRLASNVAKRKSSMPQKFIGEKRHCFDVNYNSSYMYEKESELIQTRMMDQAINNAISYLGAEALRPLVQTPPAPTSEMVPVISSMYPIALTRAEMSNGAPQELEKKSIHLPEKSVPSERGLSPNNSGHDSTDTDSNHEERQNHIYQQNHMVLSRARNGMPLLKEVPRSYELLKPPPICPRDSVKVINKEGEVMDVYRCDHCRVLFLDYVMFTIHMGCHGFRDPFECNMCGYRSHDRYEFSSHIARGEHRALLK
The target of test [6] is Protein cereblon/Histone deacetylase 3 (Homo sapiens) (UniProt O15379+Q96SW2). Put plainly: Protac activity at CRBN/HDAC3 in human MM1S cells assessed as HDAC3 degradation measured after 6 hrs by Western blot analysis. In kind it is cell-based.
Sequence of Protein cereblon/Histone deacetylase 3 (Homo sapiens) (O15379 whole entry, looked up): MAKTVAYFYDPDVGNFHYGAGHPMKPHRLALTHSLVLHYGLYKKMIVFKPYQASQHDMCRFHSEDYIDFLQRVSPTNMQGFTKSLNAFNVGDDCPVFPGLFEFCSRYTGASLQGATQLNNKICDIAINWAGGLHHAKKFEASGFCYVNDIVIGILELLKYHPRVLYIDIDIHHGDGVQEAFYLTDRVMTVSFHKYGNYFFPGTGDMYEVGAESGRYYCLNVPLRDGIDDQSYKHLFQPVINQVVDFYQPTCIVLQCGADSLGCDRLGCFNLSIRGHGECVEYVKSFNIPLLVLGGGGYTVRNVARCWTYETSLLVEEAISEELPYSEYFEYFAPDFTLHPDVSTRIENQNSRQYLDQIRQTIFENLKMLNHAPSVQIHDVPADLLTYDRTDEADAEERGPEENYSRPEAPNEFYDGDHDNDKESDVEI
Sequence of Protein cereblon/Histone deacetylase 3 (Homo sapiens) (Q96SW2 whole entry, looked up): as the sequence (Q96SW2 whole entry) above
In test [7] the target is T3, Protein cereblon/Histone deacetylase 4 (Homo sapiens) (UniProt P56524+Q96SW2). Description: Protac activity at CRBN/HDAC4 in human MM1S cells assessed as HDAC4 degradation measured after 6 hrs by Western blot analysis. In kind it is cell-based.
T3 sequence (P56524 whole entry, looked up): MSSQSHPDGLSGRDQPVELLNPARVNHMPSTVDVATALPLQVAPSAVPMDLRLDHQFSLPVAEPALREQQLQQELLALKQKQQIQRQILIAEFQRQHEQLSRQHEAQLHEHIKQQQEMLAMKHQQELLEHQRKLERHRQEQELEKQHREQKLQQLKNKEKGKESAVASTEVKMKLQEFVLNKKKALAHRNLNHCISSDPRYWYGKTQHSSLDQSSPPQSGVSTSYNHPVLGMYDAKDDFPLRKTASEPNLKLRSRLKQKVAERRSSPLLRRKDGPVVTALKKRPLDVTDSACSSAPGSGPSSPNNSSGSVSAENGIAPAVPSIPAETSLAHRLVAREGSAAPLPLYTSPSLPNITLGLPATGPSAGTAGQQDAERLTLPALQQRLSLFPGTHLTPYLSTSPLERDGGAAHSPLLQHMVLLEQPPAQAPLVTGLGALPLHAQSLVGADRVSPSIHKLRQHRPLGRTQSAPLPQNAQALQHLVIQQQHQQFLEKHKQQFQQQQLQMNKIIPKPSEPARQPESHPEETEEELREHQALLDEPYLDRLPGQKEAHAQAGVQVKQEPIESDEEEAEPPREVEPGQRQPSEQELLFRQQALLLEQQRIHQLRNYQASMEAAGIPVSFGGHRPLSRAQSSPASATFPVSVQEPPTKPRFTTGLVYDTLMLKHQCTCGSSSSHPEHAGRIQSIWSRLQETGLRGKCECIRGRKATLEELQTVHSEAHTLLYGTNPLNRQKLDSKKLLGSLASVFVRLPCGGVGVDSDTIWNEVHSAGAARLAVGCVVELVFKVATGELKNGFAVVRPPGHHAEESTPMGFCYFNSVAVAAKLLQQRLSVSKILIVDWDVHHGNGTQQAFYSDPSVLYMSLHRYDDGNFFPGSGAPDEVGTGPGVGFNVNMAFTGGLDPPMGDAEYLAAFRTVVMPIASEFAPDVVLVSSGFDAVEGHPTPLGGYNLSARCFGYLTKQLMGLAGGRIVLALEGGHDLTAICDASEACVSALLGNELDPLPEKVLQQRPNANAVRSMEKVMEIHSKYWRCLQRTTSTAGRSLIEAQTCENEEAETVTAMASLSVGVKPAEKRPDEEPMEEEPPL
T3 sequence (Q96SW2 whole entry, looked up): as the sequence (Q96SW2 whole entry) above
Test [8] deals with T2, Protein cereblon/Protein deacetylase HDAC6. Description: Protac activity at CRBN/HDAC6 in human MM1S cells assessed as induction of alpha tubulin acetylation measured after 6 hrs by Western blot analysis. In kind it is cell-based.
Target sequence in this assay (Q96SW2 whole entry, looked up): as the sequence (Q96SW2 whole entry) above
Target sequence in this assay (Q9UBN7 whole entry, looked up): as the sequence (Q9UBN7 whole entry) above
Test [9] has the same target. Description: Protac activity at CRBN/HDAC6 in human MM1S cells assessed as HDAC6 degradation at 100 nM measured after 1 to 4 hrs by Western blot analysis. Type of test: cell-based.
Target sequence in this assay (Q96SW2 whole entry, looked up): as the sequence (Q96SW2 whole entry) above
Target sequence in this assay (Q9UBN7 whole entry, looked up): as the sequence (Q9UBN7 whole entry) above
Test [10] has the same target. Description: Protac activity at CRBN/HDAC6 in human A431 cells assessed as HDAC6 degradation up to 10 uM incubated for 6 hrs by Western blot analysis. Type of test: cell-based.
Target sequence in this assay (Q96SW2 whole entry, looked up): as the sequence (Q96SW2 whole entry) above
Target sequence in this assay (Q9UBN7 whole entry, looked up): as the sequence (Q9UBN7 whole entry) above
For test [11] the target is unchanged. Put plainly: Protac activity at CRBN/HDAC6 in human A431 cells assessed as HDAC6 degradation up to 3 uM incubated for 12 hrs by Western blot analysis. Type of test: cell-based.
Target sequence in this assay (Q96SW2 whole entry, looked up): as the sequence (Q96SW2 whole entry) above
Target sequence in this assay (Q9UBN7 whole entry, looked up): as the sequence (Q9UBN7 whole entry) above
The target in a further test is T4, Histone deacetylase 11 (Homo sapiens, UniProt Q96DB2).
T4 sequence (Q96DB2 whole entry): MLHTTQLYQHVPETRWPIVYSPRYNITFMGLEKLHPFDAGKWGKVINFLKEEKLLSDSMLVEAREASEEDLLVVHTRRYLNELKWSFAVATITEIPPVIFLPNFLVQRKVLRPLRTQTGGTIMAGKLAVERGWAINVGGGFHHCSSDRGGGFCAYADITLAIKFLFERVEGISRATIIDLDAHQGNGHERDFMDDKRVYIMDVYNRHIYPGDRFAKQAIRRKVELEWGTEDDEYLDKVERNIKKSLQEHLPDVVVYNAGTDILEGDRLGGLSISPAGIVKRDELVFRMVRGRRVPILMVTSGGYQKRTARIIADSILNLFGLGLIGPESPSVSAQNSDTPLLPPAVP
Put plainly: Inhibition of human N-terminal tagged human HDAC11 expressed in HEK293T/17 using Boc-[TFA-Lys]-AMC as substrate preincubated for 10 mins followed by substrate addition and measured after 60 mins by fluorescence assay.

For test [12], the target named is T2, Protein cereblon/Protein deacetylase HDAC6. Description: Protac activity at CRBN/HDAC6 in human MM1S cells assessed as HDAC6 degradation at 100 nM measured after 6 hrs in presence of HDAC6 inhibitor Next-A by Western blot analysis. Type of test: cell-based.
In test [13] the target is T1, Cereblon/Ikaros (Homo sapiens). Description: Protac activity at CRBN/IKZF1 in human MM1S cells assessed as IKZF1 degradation at 100 nM measured after 6 hrs in presence of E3 ligase ligand pomalidomide by Western blot analysis. Type of test: cell-based.
For test [14] the target is unchanged. Put plainly: Protac activity at CRBN/IKZF1 in human MM1S cells assessed as IKZF1 degradation at 100 nM measured after 6 hrs in presence of HDAC6 inhibitor Next-A by Western blot analysis. Type of test: cell-based. The gist of the method: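 MM1S cells seeded at 1 × 10^6 per well overnight. Pretreated 1 h with pomalidomide, Next-A, MLN 4924 or DMSO, then given 100 nM degrader or DMSO for 6 h. Lysed in RIPA with protease inhibitors, 10−40 μg protein run on SDS-PAGE and transferred to PVDF. Blots probed for IKZF1/IKZF3, detected by ECL and quantified by densitometry.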

For test [15], the target named is T2, Protein cereblon/Protein deacetylase HDAC6. Put plainly: Protac activity at CRBN/HDAC6 in human MM1S cells assessed as HDAC6 degradation at 100 nM measured after 6 hrs in presence of proteasome inhibitor MG132 by Western blot analysis. Type of test: cell-based.
The target of test [16] is T3, Protein cereblon/Histone deacetylase 4 (Homo sapiens). Description: Protac activity at CRBN/HDAC4 in human MM1S cells assessed as HDAC4 degradation at 100 nM measured after 6 hrs in presence of proteasome inhibitor MG132 by Western blot analysis. Type of test: cell-based.
Test [17] addresses T2, Protein cereblon/Protein deacetylase HDAC6. Put plainly: Protac activity at CRBN/HDAC6 in human MM1S cells assessed as induction of alpha tubulin acetylation at 100 nM measured after 6 hrs in presence of proteasome inhibitor bortezomib by Western blot analysis. Type of test: cell-based.
Test [18] relates to MM1.S. Put plainly: Effect on IKZF3 mRNA expression in human MM1S cells at 100 nM measured after 6 hrs by SYBR green dye-based qRT-PCR analysis. In kind it is functional, cell-based. The gist of the method:
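After treatment, MM1S cells washed twice with cold PBS. Total RNA extracted and normalized, then reverse-transcribed. 10 ng cDNA amplified with SYBR Green: 50 °C 2 min, 95 °C 2 min, then 40 cycles of 95 °C 1 s / 60 °C 30 s, followed by a melt curve. Expression calculated by the 2−ΔΔCt method.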

Test [19] relates to MM1.S. Description: Antiproliferative activity against human MM1S cells assessed as reduction in cell viability at 1 uM measured after 72 hrs by resazurin dye based assay. Type of test: functional.
Test [20] deals with MM1.S. Put plainly: Antiproliferative activity against human MM1S cells assessed as reduction in cell viability measured after 72 hrs by resazurin dye based assay. In kind it is functional. The gist of the method: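 MM1S cells seeded at 1 × 10^4 per well, left overnight, then given compound or DMSO vehicle (added as 5× dosing medium) for 72 h at 37 °C, 5% CO2. Resazurin added (10× solution, 1 mg/mL), then incubated overnight at 37 °C. OD read at 570 and 600 nm. Viability is relative to vehicle, n = 3. Curves fitted as [inhibitor] vs response (three parameters); test range 0.3 nM–3 μM.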

The subject of test [21] is MM1.S. Description: Induction of apoptosis in human MM1S cells assessed as cleavage of PARP measured after 48 hrs by Western blot analysis. Type of test: functional, cell-based.

Molecules are shown by their SMILES. The source made the active and inactive calls. The rule behind the calls is not given here.

In the case of `CCCCN(Cc1ccc(C(=O)NO)cc1)C(=O)Nc1ccc(OCCCCCn2cc(CNc3cccc4c3C(=O)N(C3CCC(=O)NC3=O)C4=O)nn2)cc1` (configuration not stated), the outcome in test [1], in test [4], in test [10], in test [11], in test [13] and in test [14] was Active. The result in the test with MM1.S [18] and with MM1.S [19] was Active. Also, the DC50 in [2] was 1.64 nM. Besides, the %max in [3] was found to be 86.3%. Also, the Activity result (in test [5]; in test [8]; in [9]; in the test on MM1.S [21]) was “Dose-dependent effect” in each case. Moreover, the outcome in test [6], in test [7], in test [12], in test [15], in test [16] and in test [17] was inactive. In addition, at Histone deacetylase 11, the 50% inhibitory concentration (IC50) lay in the range of 300 to 30000 nM. In addition, the 50% effective concentration (EC50) with MM1.S [20] was determined as 74.9 nM.

Source of the values: ChEMBL document CHEMBL4311941, “Development of Multifunctional Histone Deacetylase 6 Degraders with Potent Antimyeloma Activity” (J Med Chem, 2019).
